Assay [1] concerns the target T1, Pin1-PPIase (truncated human Pin1 construct omitting the WW domain) (Homo sapiens, UniProt Q13526). Nature of the assay: 15N–1H chemical shift perturbation ligand titration. The class given is binding. Put shortly: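 Pin1-PPIase was titrated with the test compound, and the protein's amide 15N–1H chemical shift perturbations were followed. Kd was obtained by fitting the resulting binding isotherms.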

Assay [2] deals with T1, Pin1-PPIase (truncated human Pin1 construct omitting the WW domain). Description: 2-D 1H–1H EXSY of cis–trans isomerization with Pin1-PPIase. The class given is biochemical. The note with it: 1H–1H EXSY of attached P4 Hδ protons. Put shortly: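 2-D 1H–1H EXSY was run on an acetylated, amidated phospho-Ser-Pro pentapeptide substrate with Pin1-PPIase. Enzyme levels relative to ligand were raised up to 20%. Cis–trans exchange rate and cis population were taken from the EXSY data.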

For assay [3] the target is unchanged. Description: Natural abundance 13C CPMG relaxation dispersion of ligand with Pin1-PPIase. The class given is binding.
Assay [4] has as its target T2, cis-locked alkene isostere inhibitor (also: pSer-Pro amide replaced by (Z)CH=C alkene isostere).
T2 chain: Ac-FF[pS]PR-NH2
Nature of the assay: NMR chemical shift titration.

In assay [5] the target is T3, trans-locked alkene isostere inhibitor (also: pSer-Pro amide replaced by (E)CH=C alkene isostere).
T3 chain: Ac-FF[pS]PR-NH2
Nature of the assay: NMR chemical shift titration.

The target in assay [6] is T4, FFpSPR substrate phosphopeptide (SMILES CC(=O)N[C@@H](Cc1ccccc1)C(=O)N[C@@H](Cc1ccccc1)C(=O)N[C@@H](COP(=O)(O)O)C(=O)N1CCC[C@H]1C(=O)N[C@@H](CCCNC(=N)N)C(N)=O).
T4 chain: Ac-FF[pS]PR-NH2
Description: NMR chemical shift titration.

[7] abbreviates: side-chain P4-Cδ, 1% Pin1-PPIase, two-state fit.

Non-standard residues stand in square brackets, D forms with d. Residues, ends and D or L forms follow the SMILES beside them. pS = N[C@@H](COP(=O)(O)O)C(=O)O

T1 sequence (Q13526 50-163 limits assumed): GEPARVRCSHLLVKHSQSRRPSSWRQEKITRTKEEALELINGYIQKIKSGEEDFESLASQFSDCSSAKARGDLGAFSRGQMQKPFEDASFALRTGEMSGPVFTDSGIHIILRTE

On to `CC(=O)N[C@@H](Cc1ccccc1)C(=O)N[C@@H](Cc1ccccc1)C(=O)N[C@@H](COP(=O)(O)O)C(=O)N1CCC[C@H]1C(=O)N[C@@H](CCCNC(=N)N)C(N)=O` [FFpSPR, Ac-Phe-Phe-pSer-Pro-Arg-NH2] (Ac-FF[pS]PR-NH2), for which, in assay [1], the Kd is 203 ± 46 µM. This molecule also showed a pCIS in assay [2] (cis population) of 12 ± 2%. Also, in assay [2] (cis–trans isomerization), the “kex,CIS/TRANS” value is 87 ± 4 s⁻¹. Also, the kex is 200 to 800 s⁻¹ in assay [3] (P4-Cα and F1-Cα, 1% Pin1-PPIase); 85 ± 9 s⁻¹ in assay [3] (setting [7]). For the same molecule, the “C-terminal R5-Cα dispersion” value in assay [3] (R5-Cα, 1% Pin1-PPIase) is recorded as “strong dispersion”. The molecule also gave a pminor in assay [3] (setting [7]) of 17 ± 4%. For the same molecule, the “13C dispersion at lower temperature” value in assay [3] (with Pin1-PPIase, lower temperature) is recorded as “decrease in FFpSPR dispersion”.

B1: Pin1 PPIase domain (protein)
chain: PARVRCSHLLVKHSQSRRPSSWRQEKITRTKEEALELINGYIQKIKSGEEDFESLASQFSDCSSAKARGDLGAFSRGQMQKPFEDASFALRTGEMSGPVFTDSGIHIILRTE
As to B1, the dissociation constant Kd worked out at 7 µM in assay [4], 78 µM in assay [5] and 203 µM in assay [6].

The term Kd denotes the constant that tells how readily two partners part at equilibrium.

For the origin of these results see PMC3056322 (Journal of the American Chemical Society, 2010).
